# High-throughput results deposited in PubChem BioAssay by Broad Institute.
# Wnt bcat act: activates Wnt/beta-catenin signaling in a reporter cell assay; activator, plate reader; activation, % at 9.35 µM; hit rate 1.2% among 300,000; AID 743398; in the data active = activation above about 30%, passing the limit was not always enough; inconclusive = no clear call, values can overlap the other calls;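 note: 0% = neutral control wells and 100% = positive control wells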
# PGC1a acetyl inh: modulators of PGC1a acetylation. U2OS PGC1a acetylation, AlphaScreen anti-acetyl-lysine; with virally co-expressed GCN5 acetyltransferase. AID 651687. hit rate 0.17% among 350,000. inhibition, % at 15.6 µM;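 active = every replicate shows inhibition of at least 40%; inconclusive = mean inhibition at least 40% but some replicate below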;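 note: 0% = neutral control wells and 100% = positive control wells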
# MITF TRPM1 HTS: increases MITF-driven TRPM1 promoter luciferase signal; SK-MEL-5 TRPM1-promoter luciferase, 24 h; % of positive control, neutral wells = 0; AID 588334; hit rate 0.75% among 300,000; activation, % at 12.5 µM;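 active = mean activation of at least 80% with every replicate also reaching 80%; inconclusive = mean reaches 80% but some replicate falls short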;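 note: 0% = neutral control wells and 100% = parthenolide positive control wells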
# Cneo AK release: Cryptococcus neoformans lysis via adenylate kinase release; lysis activity, % at 15 µM; hit rate 0.2% among 360,000; AID 651654; C. neoformans lysis, adenylate kinase release luminescence, 4 h; normalised: neutral wells 0, clomiphene wells 100;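 active = mean lysis activity across replicates of at least 80%, whatever share of replicates individually reach that level; inactive = mean lysis activity below 80%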
#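 Test system: log-phase Cryptococcus neoformans yeast cells; Quantity: yeast cell density of 5 × 10^6 cells/mL; Buffer or medium: YPD; Doses: single compound concentration per well; Timing: 4 h at 37 °C static, read 1 h later; Measured by: AK luminescence; Read-out basis: lysis from increased AK signal; Control set: Clomiphene as positive control.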
# * marks the source's active call; other numbers are inactive results; ? = inconclusive; . = no result shown. This is a sample that favours compounds with a hit; in the whole collection about 1.5% have one here.
SMILES,Wnt bcat act,PGC1a acetyl inh,MITF TRPM1 HTS,Cneo AK release
Cc1ccc2oc(Nc3nc(C)c(C)c(C)n3)nc2c1,40.9*,?,.,.
COc1ccc2c3c([nH]c2c1)[C@H](CO)N(C(=O)c1ccncc1)CC31CCN(C(=O)NC(C)C)CC1,.,-6.0,.,.
Oc1cccc2cc(Nc3ccccc3)cnc12,-9.0,28.3,.,8.8
Nc1c(C(=O)c2ccccc2)sc2nsc(SCCN3CCOCC3)c12,40.1*,-31.6,.,-0.2
COc1ccc2c3c([nH]c2c1)[C@H](CO)N(Cc1cccc(Cl)c1)CC31CN(C(C)=O)C1,.,18.7,.,.
O=C(CN1C(=O)C2C3CC(C(Br)C3Br)C2C1=O)OCC(=O)c1cccc([N+](=O)[O-])c1 (configuration not stated),-5.8,75.8*,6.1,2.2
O=C(/C=C\Nc1ccc(Cl)cn1)c1ccc(Br)cc1,35.6*,9.4,103.4*,.
Brc1ccc(-c2csc(-c3ccncc3)n2)cc1,54.5*,.,?,.
C[C@@H]1CN([C@@H](C)CO)C(=O)Cc2cc(NC(=O)C3CCCCC3)ccc2O[C@H]1CN(C)S(C)(=O)=O,.,-10.8,.,17.7
CC(=O)Nc1ccc(NC(=O)COC(=O)c2c(C)nn(-c3ccccc3)c2C)cc1,-1.4,.,-0.5,.
COc1ccc(Nc2oc(-c3ccc(OC)cc3)nc2C#N)cc1,32.2*,7.9,.,.
N=c1oc2cc(O)ccc2cc1C(=O)Nc1ccc(Cl)cc1,47.4*,.,53.8,-2.8
CCN1C(=S)SC(=O)C1=C1C=C(C)OC(C)=C1,.,-0.4,90.7*,-2.4
Cc1occc1C(=O)Nc1ccc(S(N)(=O)=O)cc1,-1.2,7.5,-5.4,.
Cc1cnc(NC(=O)COc2ccccc2)s1,58.5*,-3.5,.,-1.9
c1ccc(CSc2snnc2-c2ccccc2)cc1,.,.,.,2.1
CCOC(=O)c1cccc(COC(=O)c2cccc(-c3nnc(-c4ccccc4)o3)c2)c1,54.7*,.,-6.2,.
CC(=O)N(C)C[C@H]1Oc2cc(C#Cc3ccncc3)ccc2S(=O)(=O)N([C@H](C)CO)C[C@H]1C,.,-1.4,.,-7.0
Cc1ccc(C(=O)COC(=O)c2cccc(O)c2)s1,39.5*,4.1,53.5,-8.4
COc1cccc(C(=O)OCC(=O)c2ccc(Br)s2)c1,1.6,.,5.5,7.3
CCOc1cc(/C=N/N=C(N)N)ccc1OCc1ccc(Cl)cc1,-0.4,55.7*,-90.0,-2.2
CN1CCN(C(c2ccccn2)c2cc(Cl)c3cccnc3c2O)CC1 (configuration not stated),57.7*,.,-17.2,.
Clc1ccc(OCc2nnc(-c3ccccc3Br)o2)c(Cl)c1,19.3,-4.7,105.9*,-4.2
COc1ccc(-c2ccc(SCC(=O)NC3CCCCC3)nn2)cc1,19.7,.,35.0,-2.1
Cc1nn(-c2ccccc2)c(C)c1NC(=O)COC(=O)CCOc1ccccc1,-4.9,-0.4,-2.2,-0.2
SMILES,Wnt bcat act,PGC1a acetyl inh,MITF TRPM1 HTS,Cneo AK release
C=CCn1c(C)cc(C(=O)CSc2nc3ccccc3o2)c1C,47.2*,-3.1,46.4,-3.1
O=C(NC1CCCCC1)N[C@H]1C=C[C@@H](CC(=O)N2CCOCC2)O[C@@H]1CO,.,6.3,.,92.9*
COc1ccc(S(=O)(=O)N(C)C[C@H]2Oc3ccc(NC(=O)Nc4cccc5ccccc45)cc3C(=O)N([C@@H](C)CO)C[C@H]2C)cc1,.,-1.8,.,.
CN(C(=O)/C=C/c1ccccc1)C1CCCCC1,48.0*,1.5,.,-7.2
Cc1no[n+]([O-])c1COc1cccc(/C=N/Nc2nncn2N)c1,3.2,50.2*,-7.8,.
CSc1nc2ccc(NC(=O)c3ccc(F)c(F)c3)cc2s1,51.2*,-11.0,70.2,.
CCCNC(=O)N1CC2(CN(Cc3ccc(OC)cc3)C2)c2c(n(C)c3cc(OC)ccc23)[C@@H]1CO,.,-35.3,.,.
O=C(Nc1ccccc1F)N[C@H]1C=C[C@@H](CC(=O)N2CCCCC2)O[C@@H]1CO,.,-17.0,.,-0.2
Clc1ccc(CSc2ncnc3c2ncn3C2CCCCO2)cc1 (configuration not stated),12.3,-5.2,37.4,0.7
CC1(C)CC(=O)C(N=Nc2ccc(F)cc2)=C(O)C1,43.8*,-0.5,9.0,.
C[C@@H]1CCCCO[C@@H](CN(C)S(=O)(=O)c2ccc(F)cc2)[C@H](C)CN([C@@H](C)CO)C(=O)c2cc(NC(=O)NC3CCCCC3)ccc2O1,.,2.6,.,0.6
O/N=C/c1ccc2ccccc2n1,35.9*,13.6,.,2.8
C/C=C/c1ccc([C@H]2[C@@H](CO)N(C(=O)C3CC3)[C@H]2CN(C)C(C)=O)cc1,.,6.2,.,0.7
CCC(=O)N1CC(=O)N2[C@H](CO)[C@H](c3ccc(C#Cc4cccc(F)c4)cc3)[C@@H]2C1,.,-1.1,.,.
O=C(O)CC(CN1C(=O)c2ccccc2C1=O)c1ccccc1 (configuration not stated),45.5*,.,7.2,0.8
C=CCn1c(C)cc(C(=O)CSc2nc3ccccc3c(=O)[nH]2)c1C,44.1*,6.8,16.4,-3.3
